Test results: ChEMBL document CHEMBL4196158, “New Class of Selective Estrogen Receptor Degraders (SERDs): Expanding the Toolbox of PROTAC Degrons” (ACS Med Chem Lett, 2018)
The source made the active and inactive calls. The calls are words filed in the database; no cut-off is given here.

Assays:
MCF7 [1] = test: Proteolysis targeting chimera activity in human MCF7 cells assessed as induction of E3 ubiquitin ligase-mediated ERalpha level after 24 hrs by in-cell Western assay relative to control; format: cell-based; parameters: concentration or dose not given beside the values
Procedure, shortened: (§1)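 MCF-7 cells in stripped medium were dosed across a concentration range (log ~10^-11 to 10^-5 M) for 24 h, and ERα was quantified by in-cell Western. Average ± SEM of 4 measurements, n = 3 unless noted. IC50 derived from the dose-response curve. Efficacy is the ERα level at the highest dose, as % of vehicle control.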

MCF7 [2] = test: Antiproliferative activity against human MCF7 cells assessed as cell proliferation after 6 days by MTT assay relative to control; format: functional; parameters: concentration or dose not given beside the values
Procedure, shortened: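 MCF-7 cells kept in complete medium, dosed across a concentration range (log scale ~10^-11 to 10^-5 M) for 6 days; cell density read by MTT. Average ± SEM of 4 measurements, n = 3 unless noted. IC50 taken from dose-response. Efficacy given as relative proliferation rate at highest dose versus vehicle, with the fulvestrant level set to zero.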

MCF7 [3] = test: Antiproliferative activity against human MCF7 cells after 6 days by MTT assay; details: MCF7, 144 h
[4] = biological target: T1, Estrogen receptor (Homo sapiens) (UniProt P03372); test: Displacement of [3H]estradiol from human full length ERalpha after 18 to 24 hrs by scintillation counting method
T1 sequence (whole entry): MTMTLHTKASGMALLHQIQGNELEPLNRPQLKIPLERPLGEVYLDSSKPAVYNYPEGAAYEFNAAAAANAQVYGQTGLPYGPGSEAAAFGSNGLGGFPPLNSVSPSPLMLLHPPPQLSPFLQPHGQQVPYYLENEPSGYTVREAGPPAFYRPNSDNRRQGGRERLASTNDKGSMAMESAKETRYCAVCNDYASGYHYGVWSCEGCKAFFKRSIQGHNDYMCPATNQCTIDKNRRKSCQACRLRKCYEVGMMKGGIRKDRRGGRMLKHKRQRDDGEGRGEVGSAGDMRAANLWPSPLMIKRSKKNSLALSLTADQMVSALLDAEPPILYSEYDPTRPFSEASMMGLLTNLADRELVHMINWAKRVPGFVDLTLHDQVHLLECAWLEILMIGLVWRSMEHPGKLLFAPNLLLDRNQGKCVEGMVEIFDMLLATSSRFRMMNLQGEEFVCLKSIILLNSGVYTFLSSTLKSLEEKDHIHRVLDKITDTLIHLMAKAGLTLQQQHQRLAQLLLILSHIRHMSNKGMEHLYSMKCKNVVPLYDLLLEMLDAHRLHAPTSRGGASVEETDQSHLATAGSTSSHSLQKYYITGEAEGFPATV

[5] = biological target: T1, Estrogen receptor (Homo sapiens); test: Antagonist activity at ERalpha in human […] assessed as inhibition of estradiol-induced pS2 gene expression level at 3 uM after 24 hrs by qRT-PCR method; format: cell-based
Procedure, shortened: (§2)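 MCF-7 cells exposed 24 h to 3 µM compound with or without 1 nM estradiol (E2); transcript levels of PgR, pS2 and GREB1 quantified by qRT-PCR.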

[6] = biological target: T1, Estrogen receptor (Homo sapiens); test: Antagonist activity at ERalpha in human […] assessed as inhibition of estradiol-induced GREB1 gene expression level at 3 uM after 24 hrs by qRT-PCR method; format: cell-based; procedure, shortened: as §2
[7] = biological target: T1, Estrogen receptor (Homo sapiens); test: Antagonist activity at ERalpha in human […] assessed as inhibition of estradiol-induced PgR gene expression level at 3 uM after 24 hrs by qRT-PCR method; format: cell-based; procedure, shortened: as §2
[8] = Proteolysis targeting chimera activity in human MCF7 cells assessed as induction of E3 ubiquitin ligase-mediated ERalpha degradation by proteasome after 24 hrs by in-cell Western assay; format: cell-based; details: MCF7, 24 h; procedure, shortened: as §1
MCF7 [9] = test: Proteolysis targeting chimera activity in human MCF7 cells assessed as induction of E3 ubiquitin ligase-mediated ERalpha level after 24 hrs by in presence of proteasome inhibitor MG132 by in-cell Western assay; format: cell-based

Work on `O=C(NCCCCOc1ccc(C(=C2C3CC4CC(C3)CC2C4)c2ccc(O)cc2)cc1)C1CCC1` yielded an Activity (MCF7 [1]) of 69%, an Activity (MCF7 [2]) of 15% and an IC50 (MCF7 [3]) of 3 nM. The RBA [4] was 70%.

For `O=C(NCCCCOc1ccc(C(=C2C3CC4CC(C3)CC2C4)c2ccc(O)cc2)cc1)[C@H]1CC[C@H](C(F)(F)F)CC1`, the inhibition [5] was “Active”, the Activity (MCF7 [1]) was 31% and the inhibition [6] was “Active”. For the same compound, the inhibition [7] was “Active”, the Activity (MCF7 [2]) was 13% and the IC50 [8] was 2 nM. For the same compound, the IC50 (MCF7 [3]) was 0.5 nM and the RBA [4] was 10%.

For `CC(C)(C)OC(=O)N[C@@H](Cc1c[nH]c2ccccc12)C(=O)NCCCCOc1ccc(C(=C2C3CC4CC(C3)CC2C4)c2ccc(O)cc2)cc1`, the inhibition [5] was “Active”, the Activity (MCF7 [1]) was 45% and the inhibition [6] was “Active”. The inhibition [7] was “Active”, the Activity (MCF7 [2]) was 16% and the IC50 [8] was 0.5 nM. The IC50 (MCF7 [3]) was 16 nM and the RBA [4] was 20%.

Compound `O=C(NCCCCOc1ccc(C(=C2C3CC4CC(C3)CC2C4)c2ccc(O)cc2)cc1)C12CC3CC(CC1C3)C2` has an Activity (MCF7 [1]) of 71%, an Activity (MCF7 [2]) of 42% and an IC50 [8] of 2 nM. The IC50 (MCF7 [3]) was 12 nM and the RBA [4] was 17%.

For `C[C@]12CC[C@@H]3c4ccc(O)cc4C[C@@H](CCCCCCCCC[S+]([O-])CCCC(F)(F)C(F)(F)F)[C@H]3[C@@H]1CC[C@@H]2O` (stereo partly specified) [FULVESTRANT], the Activity (MCF7 [1]) was 9%, the Activity (MCF7 [2]) was 0% and the IC50 [8] was < 0.1 nM. For the same compound, the IC50 (MCF7 [3]) was < 0.1 nM and the RBA [4] was 61%.

For `O=C(NCCCCOc1ccc(C(=C2C3CC4CC(C3)CC2C4)c2ccc(O)cc2)cc1)C12CC3CC(CC(C3)C1)C2`, the Activity (MCF7 [1]) was 51%, the Activity (MCF7 [2]) was 13% and the IC50 [8] was 6 nM. The IC50 (MCF7 [3]) was 13 nM and the RBA [4] was 11%.

For `CC12CC3CC(C)(C1)CC(C(=O)NCCCCOc1ccc(C(=C4C5CC6CC(C5)CC4C6)c4ccc(O)cc4)cc1)(C3)C2`, the Activity (MCF7 [1]) was 42%, the Activity (MCF7 [2]) was 57% and the IC50 [8] was 10 nM. It also gave an IC50 (MCF7 [3]) of 5 nM and an RBA [4] of 6%.

`O=C(NCCCCOc1ccc(C(=C2C3CC4CC(C3)CC2C4)c2ccc(O)cc2)cc1)[C@@H]1C[C@@H]2C=C[C@H]1C2` showed an Activity (MCF7 [1]) of 53%, an Activity (MCF7 [2]) of 42% and an IC50 [8] of 0.5 nM. It also gave an IC50 (MCF7 [3]) of 9 nM and an RBA [4] of 37%.

For `CC(C)C[C@H](NC(=O)OC(C)(C)C)C(=O)NCCCCOc1ccc(C(=C2C3CC4CC(C3)CC2C4)c2ccc(O)cc2)cc1`, the Activity (MCF7 [1]) was 56%, the Activity (MCF7 [2]) was 20% and the IC50 [8] was 636 nM. It also gave an IC50 (MCF7 [3]) of 36 nM and an RBA [4] of 14%.

In the case of `O=C(NCCOc1ccc(C(=C2C3CC4CC(C3)CC2C4)c2ccc(O)cc2)cc1)C12CC3CC(CC(C3)C1)C2`, the Activity (MCF7 [1]) is reported as 76%, the Activity (MCF7 [2]) is reported as 16% and the IC50 (MCF7 [3]) is reported as 17 nM. It also gave an RBA [4] of 21%.

`O=C(NCCCCOc1ccc(C(=C2C3CC4CC(C3)CC2C4)c2ccc(O)cc2)cc1)C1CCC(F)(F)CC1` gave an Activity (MCF7 [1]) of 67%, an Activity (MCF7 [2]) of 20% and an IC50 (MCF7 [3]) of 4 nM. The RBA [4] was 30%.

`O=C(NCCCCOc1ccc(C(=C2C3CC4CC(C3)CC2C4)c2ccc(O)cc2)cc1)C1CCCCCC1` gave an Activity (MCF7 [1]) of 76%, an Activity (MCF7 [2]) of 15% and an IC50 (MCF7 [3]) of 5 nM. It also gave an RBA [4] of 30%.

Compound `CC(C)(C)OC(=O)N[C@@H](Cc1ccccc1)C(=O)NCCCCOc1ccc(C(=C2C3CC4CC(C3)CC2C4)c2ccc(O)cc2)cc1` has an Activity (MCF7 [1]) of 71%, an Activity (MCF7 [2]) of 25% and an IC50 [8] of 307 nM. For the same compound, the IC50 (MCF7 [3]) was 7 nM and the RBA [4] was 14%.

With `O=C(NCCCCOc1ccc(C(=C2C3CC4CC(C3)CC2C4)c2ccc(O)cc2)cc1)C1CCCCC1` the Activity (MCF7 [1]) was 35%, the Activity (MCF7 [9]) was “inactive” and the Activity (MCF7 [2]) was 13%. The IC50 [8] was 0.4 nM, the IC50 (MCF7 [3]) was 0.6 nM and the RBA [4] was 28%.

With `O=C(NCCCOc1ccc(C(=C2C3CC4CC(C3)CC2C4)c2ccc(O)cc2)cc1)C12CC3CC(CC(C3)C1)C2` the inhibition [5] was “Active”, the Activity (MCF7 [1]) was 42% and the inhibition [6] was “Active”. The inhibition [7] was “Active”, the Activity (MCF7 [2]) was 13% and the IC50 [8] was 3 nM. The IC50 (MCF7 [3]) was 9 nM and the RBA [4] was 26%.
